# In ChEMBL document CHEMBL2176877, “Inhibition of NF-κB-dependent cytokine and inducible nitric oxide synthesis by the macrocyclic ellagitannin oenothein B in TLR-stimulated RAW 264.7 macrophages” (J Nat Prod, 2012):
# Activity calls are given as the source filed them. The rule behind the calls is not given here.
# Legend:
# [1] = target: T1, Nitric oxide synthase, inducible (Mus musculus) (UniProt P29477); experiment: Inhibition of iNOS in mouse RAW264.7 cells at 50 ug/ml; assay type: cell-based
# T1 sequence (whole entry): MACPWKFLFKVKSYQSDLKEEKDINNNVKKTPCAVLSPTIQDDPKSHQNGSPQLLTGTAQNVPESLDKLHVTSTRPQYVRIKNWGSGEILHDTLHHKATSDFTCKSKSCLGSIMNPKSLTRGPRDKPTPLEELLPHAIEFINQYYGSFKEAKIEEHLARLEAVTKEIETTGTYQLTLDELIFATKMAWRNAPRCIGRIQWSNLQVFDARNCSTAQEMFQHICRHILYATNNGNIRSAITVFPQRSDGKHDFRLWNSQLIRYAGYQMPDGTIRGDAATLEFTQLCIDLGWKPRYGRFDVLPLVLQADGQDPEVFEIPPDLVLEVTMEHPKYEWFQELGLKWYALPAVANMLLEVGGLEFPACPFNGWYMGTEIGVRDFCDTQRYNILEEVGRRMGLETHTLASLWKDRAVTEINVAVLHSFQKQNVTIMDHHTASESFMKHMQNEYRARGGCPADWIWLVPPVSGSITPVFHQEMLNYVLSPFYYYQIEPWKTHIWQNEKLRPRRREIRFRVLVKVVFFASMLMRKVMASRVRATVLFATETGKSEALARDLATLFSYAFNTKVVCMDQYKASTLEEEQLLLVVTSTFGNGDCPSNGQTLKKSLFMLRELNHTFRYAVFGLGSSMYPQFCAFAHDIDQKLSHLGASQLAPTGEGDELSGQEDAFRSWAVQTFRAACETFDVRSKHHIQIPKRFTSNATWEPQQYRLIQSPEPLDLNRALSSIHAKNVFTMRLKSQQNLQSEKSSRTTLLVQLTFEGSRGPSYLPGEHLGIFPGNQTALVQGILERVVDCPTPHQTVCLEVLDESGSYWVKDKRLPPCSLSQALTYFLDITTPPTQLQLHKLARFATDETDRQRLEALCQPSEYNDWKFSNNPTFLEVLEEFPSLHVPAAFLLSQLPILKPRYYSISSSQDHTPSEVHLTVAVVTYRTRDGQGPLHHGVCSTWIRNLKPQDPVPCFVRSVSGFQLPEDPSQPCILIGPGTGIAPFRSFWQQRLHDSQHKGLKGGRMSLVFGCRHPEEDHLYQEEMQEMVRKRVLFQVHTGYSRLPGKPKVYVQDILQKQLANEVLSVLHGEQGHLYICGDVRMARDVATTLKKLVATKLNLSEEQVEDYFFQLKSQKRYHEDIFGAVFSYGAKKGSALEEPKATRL
# RAW264.7 [2] = experiment: Inhibition of LPS-induced NO production in mouse RAW264.7 cells assessed as reduction in nitrite level within 24 hrs by Griess reagent method; assay type: functional, cell-based; conditions: for IC50: RAW264.7, 24 h
# RAW264.7 [3] = experiment: Reduction of TNFalpha mRNA expression in LPS-stimulated mouse RAW264.7 cells by RT-PCR analysis; assay type: functional, cell-based
# Method in brief: (§1)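 IL-1beta, IL-6 and TNF-alpha mRNA from RAW 264.7 cells quantified by real-time RT-PCR using intron- or exon−exon boundary spanning primers. Results given as mean normalized expression; IL-6 and TNF-alpha levels normalized to 1000 copies of beta-actin.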
# [4] = target: Transcription factor p65 (Mus musculus) (UniProt Q04207); experiment: Inhibition of NFkappa-B p65 subunit nuclear translocation in LPS-stimulated mouse RAW264.7 cells preincubated for 30mins before LPS treatment by Western blot analysis; assay type: cell-based
# Chain of Transcription factor p65 (Mus musculus) (Q04207 whole entry): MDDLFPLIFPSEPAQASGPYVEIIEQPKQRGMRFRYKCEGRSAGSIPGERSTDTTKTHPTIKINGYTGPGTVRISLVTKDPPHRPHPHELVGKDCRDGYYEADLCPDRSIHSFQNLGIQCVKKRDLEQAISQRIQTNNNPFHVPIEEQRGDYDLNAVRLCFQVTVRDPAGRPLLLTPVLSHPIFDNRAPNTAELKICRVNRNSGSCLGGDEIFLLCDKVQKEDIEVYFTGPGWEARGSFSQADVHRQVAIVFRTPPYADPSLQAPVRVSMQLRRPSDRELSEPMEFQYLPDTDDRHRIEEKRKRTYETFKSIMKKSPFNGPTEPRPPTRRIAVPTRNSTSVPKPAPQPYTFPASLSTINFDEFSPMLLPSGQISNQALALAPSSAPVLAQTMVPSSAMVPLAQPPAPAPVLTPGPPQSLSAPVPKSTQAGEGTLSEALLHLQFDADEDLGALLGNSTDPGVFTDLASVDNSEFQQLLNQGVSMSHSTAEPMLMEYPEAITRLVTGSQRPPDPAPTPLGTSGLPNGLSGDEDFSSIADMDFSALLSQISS
# Method in brief: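 Macrophages pre-incubated with compound at 20−60 μg/mL for 30 min, then stimulated with LPS for 20 min. Nuclear extracts immunoblotted against NF-κB p65, detected as a 65 kD band.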
# RAW264.7 [5] = experiment: Cytotoxicity against mouse RAW264.7 cells assessed as reduction in membrane integrity by MTT assay; assay type: cell-based; conditions: in the assay text read “trypan blue exclusion assay” for “MTT assay”
# Method in brief: (§2)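 RAW 264.7 cells exposed to compound at 20−60 μg/mL over the course of the experimental procedures. Viability checked by trypan blue exclusion (membrane integrity) and by MTT test (cellular metabolism/mitochondrial respiration).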
# RAW264.7 [6] = experiment: Reduction of IL-1beta mRNA expression in LPS-stimulated mouse RAW264.7 cells by RT-PCR analysis; assay type: functional, cell-based; method in brief: as §1
# RAW264.7 [7] = experiment: Reduction of iNOS mRNA expression in LPS-stimulated mouse RAW264.7 cells after 24 hrs by RT-PCR analysis; assay type: functional, cell-based
# Method in brief: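 LPS-stimulated macrophages given compound at 20−60 μg/mL for 24 h. iNOS mRNA (775 bp) measured by semiquantitative competitive RT-PCR against beta-actin mRNA (513 bp). One representative of three experiments.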
# RAW264.7 [8] = experiment: Reduction of iNOS expression in LPS-stimulated mouse RAW264.7 cells after 24 hrs by Western blot analysis; assay type: functional, cell-based
# Method in brief: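 Cells treated with LPS and compound at 10−60 μg/mL for 24 h. Lysates immunoblotted with rabbit polyclonal anti-iNOS, detecting a 130 kD band matched to purified iNOS. Beta-actin (43 kD) used as loading control.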
# [9] = target: T1, Nitric oxide synthase, inducible (Mus musculus); experiment: Inhibition of iNOS in mouse RAW264.7 cells at 60 ug/ml; assay type: cell-based
# Method in brief: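 Cytosolic iNOS enzymatic activity assayed with compound at 60 μg/mL final concentration, compared with incubations lacking compound. L-NAME (300 μM) and W1400 (50 μg/mL) served as reference inhibitors.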
# RAW264.7 [10] = experiment: Cytotoxicity against LPS-stimulated mouse RAW264.7 cells assessed as decrease in total mRNA transcription after 24 hrs by RT-PCR analysis; assay type: cell-based; conditions: raw264.7, 24 h
# Method in brief: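 LPS-stimulated RAW 264.7 macrophages co-incubated with test compound at 20−60 μg/mL for 24 h. iNOS mRNA (775 bp) and beta-actin mRNA (513 bp) analysed by semiquantitative competitive RT-PCR, with actin mRNA used to judge any generalized fall in transcription. One representative of three experiments.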
# RAW264.7 [11] = experiment: Inhibition of LPS-induced NO production in mouse RAW264.7 cells assessed as reduction in nitrite level at 60 ug/ml after 24 hrs by Griess reagent method; assay type: functional; conditions: RAW264.7, 24 h
# [12] = target: T2, Nuclear factor NF-kappa-B p105 subunit (Mus musculus) (UniProt P25799); experiment: Inhibition of binding of NFkappa-B p50 subunit to biotinylated consensus sequence in nuclear extract of LPS-stimulated mouse RAW264.7 cells after 1 hr by; assay type: cell-based
# T2 sequence (whole entry): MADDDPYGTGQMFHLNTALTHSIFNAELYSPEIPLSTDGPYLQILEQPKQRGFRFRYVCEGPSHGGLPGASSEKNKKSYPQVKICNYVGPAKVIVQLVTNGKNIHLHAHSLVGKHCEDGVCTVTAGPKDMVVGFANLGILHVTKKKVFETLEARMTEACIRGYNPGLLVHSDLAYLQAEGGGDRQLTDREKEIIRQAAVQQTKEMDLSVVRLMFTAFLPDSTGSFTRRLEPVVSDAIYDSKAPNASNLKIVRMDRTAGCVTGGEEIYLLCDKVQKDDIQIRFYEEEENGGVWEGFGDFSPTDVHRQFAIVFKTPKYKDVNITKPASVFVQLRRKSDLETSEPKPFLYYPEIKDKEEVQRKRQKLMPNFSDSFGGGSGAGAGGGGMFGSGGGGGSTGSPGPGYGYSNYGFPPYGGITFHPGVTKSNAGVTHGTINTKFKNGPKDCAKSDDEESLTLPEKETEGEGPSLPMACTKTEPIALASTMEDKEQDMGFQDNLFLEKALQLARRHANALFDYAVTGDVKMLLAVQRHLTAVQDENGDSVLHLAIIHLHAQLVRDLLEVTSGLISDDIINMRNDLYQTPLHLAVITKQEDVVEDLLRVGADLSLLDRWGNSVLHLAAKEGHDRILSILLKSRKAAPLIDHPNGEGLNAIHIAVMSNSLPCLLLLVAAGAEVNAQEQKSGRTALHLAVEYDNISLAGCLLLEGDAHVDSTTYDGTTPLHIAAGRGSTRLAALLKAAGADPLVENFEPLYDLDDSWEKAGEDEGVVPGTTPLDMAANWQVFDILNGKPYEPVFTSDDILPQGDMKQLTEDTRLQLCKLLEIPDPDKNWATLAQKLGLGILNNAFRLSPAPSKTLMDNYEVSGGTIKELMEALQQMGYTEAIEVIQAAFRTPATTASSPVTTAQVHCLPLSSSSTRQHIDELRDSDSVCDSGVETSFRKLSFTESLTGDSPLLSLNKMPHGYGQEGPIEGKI
# Method in brief: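 RAW 264.7 cells (1 × 10^6) seeded in six-well plates, with LPS and compound added together for 1 h. Nuclear extracts prepared and binding of NF-κB p50 to a biotinylated consensus sequence read as relative light units.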
# RAW264.7 [13] = experiment: Inhibition of LPS-induced NO production in mouse RAW264.7 cells assessed as reduction in nitrite level at 20 ug/ml after 24 hrs by Griess reagent method; assay type: functional; conditions: RAW264.7, 24 h
# RAW264.7 [14] = experiment: Inhibition of LPS-induced NO production in mouse RAW264.7 cells assessed as reduction in nitrite level after 24 hrs by Griess reagent method in presence of IFN-gamma; assay type: functional, cell-based
# Method in brief: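 Stimulation of the JAK-STAT pathway in RAW 264.7 cells with interferon-gamma at 100 U/mL in the presence of compound. Inducible NO synthesis measured as medium nitrite by Griess reaction.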
# RAW264.7 [15] = experiment: Inhibition of LPS-induced NO production in mouse RAW264.7 cells assessed as reduction in nitrite level at 30 ug/ml after 24 hrs by Griess reagent method; assay type: functional; conditions: RAW264.7, 24 h
# RAW264.7 [16] = experiment: Inhibition of LPS-induced NO production in mouse RAW264.7 cells assessed as reduction in nitrite level after 24 hrs by Griess reagent method in presence of TLR2 agonist pam2CSK4; assay type: functional, cell-based
# RAW264.7 [17] = experiment: Inhibition of LPS-induced NO production in mouse RAW264.7 cells assessed as reduction in nitrite level after 24 hrs by Griess reagent method in presence of TLR4 agonist Kdo2; assay type: functional, cell-based
# Method in brief: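 TLR4 activation of RAW 264.7 cells with Kdo2-lipid A at 500 ng/mL, together with compound at 30−60 μg/mL for 24 h. Nitrite in the culture medium determined by Griess reaction.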
# RAW264.7 [18] = experiment: Cytotoxicity against mouse RAW264.7 cells assessed as reduction in mitochondrial respiration by MTT assay; assay type: cell-based; method in brief: as §2
# RAW264.7 [19] = experiment: Inhibition of LPS-induced NO production in mouse RAW264.7 cells assessed as reduction in nitrite level after 24 hrs by Griess reagent method in presence of TLR4 agonist Kdo2
# RAW264.7 [20] = experiment: Cytotoxicity against mouse RAW264.7 cells assessed as reduction in cellular metabolism by MTT assay; assay type: ADME, cell-based; method in brief: as §2
# RAW264.7 [21] = experiment: Inhibition of LPS-induced NO production in mouse RAW264.7 cells assessed as reduction in nitrite level after 48 hrs by Griess reagent method in presence of TLR2 agonist pam2CSK4; assay type: functional, cell-based
# Method in brief: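 Cells stimulated through TLR2 with Pam2CSK4 (500 ng/mL) and incubated with compound at 30−60 μg/mL for 48 h. Nitrite read-out by Griess reaction.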
# RAW264.7 [22] = experiment: Reduction of IL-6 mRNA expression in LPS-stimulated mouse RAW264.7 cells by RT-PCR analysis; assay type: functional, cell-based; method in brief: as §1
# [23] = target: T1, Nitric oxide synthase, inducible (Mus musculus); conditions: RAW264.7, 300 uM
smiles,measurement,setting,value
CC(=N)NCc1cccc(CN)c1,inhibition,[1],> 70%
O=C(O)c1cc(O)c(O)c(O)c1 [GALLIC ACID],IC50,RAW264.7 [2],632 µM
O=C(O[C@H]1[C@@H]2OC(=O)c3cc(O)c(O)c(O)c3-c3c4cc(c(O)c3O)Oc3c(cc(O)c(O)c3O)C(=O)O[C@H]3C(O)O[C@@H]5COC(=O)c6cc(O)c(O)c(O)c6-c6c(cc(c(O)c6O)Oc6c(cc(O)c(O)c6O)C(=O)O[C@H]1C(O)O[C@@H]2COC4=O)C(=O)O[C@H]5[C@@H]3OC(=O)c1cc(O)c(O)c(O)c1)c1cc(O)c(O)c(O)c1 (stereo not given in full) [OENOTHEIN B],inhibition,RAW264.7 [2],Dose-dependent effect
same,IC50,RAW264.7 [2],17.7 µM
same,Activity,RAW264.7 [3],Active
same,inhibition,[4],Dose-dependent effect
same,Activity,RAW264.7 [5],Non-toxic
same,Activity,RAW264.7 [6],Active
same,Activity,RAW264.7 [7],Dose-dependent effect
same,Activity,RAW264.7 [8],Dose-dependent effect
same,inhibition,[9],inactive
same,Activity,RAW264.7 [10],Non-toxic
same,inhibition at 60 µg/mL,RAW264.7 [11],87.9%
same,inhibition,[12],Active
same,inhibition at 20 µg/mL,RAW264.7 [13],34.8%
same,inhibition,RAW264.7 [14],inactive
same,inhibition at 30 µg/mL,RAW264.7 [15],64.6%
same,inhibition,RAW264.7 [16],Dose-dependent effect
same,inhibition,RAW264.7 [17],Dose-dependent effect
same,Activity,RAW264.7 [18],Non-toxic
same,inhibition,RAW264.7 [19],Dose-dependent effect
same,Activity,RAW264.7 [20],Non-toxic
same,inhibition,RAW264.7 [21],Dose-dependent effect
same,Activity,RAW264.7 [22],Active
COC(=O)[C@@H](N)CCCNC(=N)N[N+](=O)[O-],inhibition,[23],> 70%
